{"source": "paper PMC3040319", "about": "(Pharmaceutical Research, 2010)", "key": {"[1]": {"test_system": "primary mouse hepatocytes", "type": "in vitro ADME", "conditions": "30 min exposure"}, "Oct1+/+ and Oct1-/- mice": {"test_system": "Oct1+/+ and Oct1-/- mice", "experiment": "Toxicity study of oxaliplatin in Oct1+/+ and Oct1-/- mice", "type": "in vivo, mouse", "conditions": "6 mg/kg i.p. once daily for 5 days"}, "[2]": {"experiment": "Tissue accumulation of platinum in Oct1+/+ and Oct1-/- mice", "type": "in vivo, mouse", "conditions": "1 h after 8 mg/kg i.v.", "in_short": "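Male FVB Oct1+/+ and Oct1-/- mice (8 weeks) were given 8 mg/kg in saline i.v. by tail vein and killed 1 h later. Liver, kidney, heart, lung, brain, intestine, spleen and muscle were snap-frozen. Total Pt was measured by ICP-MS in 10–30 mg tissue and reported as nmol/g tissue; plasma was reported in μM.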"}}, "note": "Read-outs that look alike come from different tables or passages of the source."}
{"compound": "O=C1[O][Pt]2([NH][C@@H]3CCCC[C@H]3[NH]2)[O]C1=O", "note": "[oxaliplatin, Oxaliplatin, reference compound]", "values": [{"measurement": "hepatocellular uptake rate, wild-type as fold of Oct1-/-", "setting": "[1]; 1 μM", "result": 1.8, "unit": "fold"}, {"measurement": "hepatocellular uptake rate, wild-type as fold of Oct1-/-", "setting": "[1]; 5 μM", "result": 1.4, "unit": "fold"}, {"measurement": "hepatocellular uptake rate", "setting": "[1]; hepatocytes from Oct1-/- mice, 1 μM", "result": "0.855 ± 0.184", "unit": "pmol/mg protein/hr"}, {"measurement": "hepatocellular uptake rate", "setting": "[1]; hepatocytes from Oct1-/- mice, 5 μM", "result": "3.97 ± 0.500", "unit": "pmol/mg protein/hr"}, {"measurement": "hepatocellular uptake rate", "setting": "[1]; hepatocytes from Oct1 wild-type mice, 1 μM", "result": "1.54 ± 0.300", "unit": "pmol/mg protein/hr"}, {"measurement": "hepatocellular uptake rate", "setting": "[1]; hepatocytes from Oct1 wild-type mice, 5 μM", "result": "5.55 ± 0.384", "unit": "pmol/mg protein/hr"}, {"measurement": "relative body weight loss", "setting": "Oct1+/+ and Oct1-/- mice; Oct1+/+ mice", "result": 15.1, "unit": "%"}, {"measurement": "relative body weight loss", "setting": "Oct1+/+ and Oct1-/- mice; Oct1-/- mice", "result": 6.8, "unit": "%"}, {"measurement": "liver histopathology examination", "setting": "Oct1+/+ and Oct1-/- mice; either Oct1+/+ or Oct1-/- mice", "result": "no clear sign of liver damage"}, {"measurement": "plasma concentration", "setting": "[2]; Oct1+/+ mice", "result": "5.96 ± 0.54", "unit": "µM"}, {"measurement": "plasma concentration", "setting": "[2]; Oct1-/- mice", "result": "6.69 ± 0.62", "unit": "µM"}]}
